Results as given in ChEMBL document CHEMBL1122216, “2-(Aminomethyl)phenols, a new class of saluretic agents. 6. Effects of N,O-spiroannulation and subsequent quaternization” (1983).

Tests used:
[1] = test system: Rattus norvegicus; experiment: Antihypertensive activity after administration of 20 mg/kg dose in spontaneously hypertensive(SH) rats; score is for average value of two animals; type: functional
Method in brief: (§1)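 Spontaneously hypertensive rats were scored by the maximum fall in blood pressure: 0, <20 mm; 1, <30 mm; 2, <40 mm; 3, >40 mm Hg.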

[2] = test system: Canis familiaris; experiment: Saluretic property in an anesthetized dog after 5 mg/kg po administration; score is for average of two animals; type: functional, Canis lupus familiaris
[3] = test system: Rattus norvegicus; experiment: Antihypertensive activity after po administration of 5 mg/kg dose in spontaneously hypertensive(SH) rats; score is for average value of two animals; type: functional; method in brief: as §1
[4] = test system: Rattus norvegicus; experiment: Saluretic property after administration in rats; type: functional
Method in brief: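 Rats were housed three per cage, with three cages per dose. Sodium excreted over the first 5 h was scored from the geometric mean: 0, <2 mequiv; ±, >2; 1, <8; 2, <15; 3, <25; 4, <35; 5, <45; 6, <55 mequiv.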

[5] = test system: Rattus norvegicus; experiment: Antihypertensive activity after intraperitoneal administration of 20 mg/kg dose in spontaneously hypertensive(SH) rats; score is for average value of two animals; type: functional; method in brief: as §1
[6] = test system: Canis familiaris; experiment: Saluretic property in an anesthetized dog after 5 mg/kg administration; type: functional, Canis lupus familiaris
[7] = test system: Rattus norvegicus; experiment: Antihypertensive activity after po administration of 0.08 mg/kg dose in spontaneously hypertensive(SH) rats; Score is for average value of six animals; type: functional; method in brief: as §1
[8] = test system: Rattus norvegicus; experiment: Antihypertensive activity after po administration of 0.31 mg/kg dose in spontaneously hypertensive(SH) rats; Score is for average value of six animals; type: functional; method in brief: as §1
[9] = test system: Rattus norvegicus; experiment: Antihypertensive activity after po administration of 5 mg/kg dose in spontaneously hypertensive(SH) rats; Score is for average value of six animals; type: functional; method in brief: as §1
[10] = test system: Rattus norvegicus; experiment: Antihypertensive activity after po administration of 1.25 mg/kg dose in spontaneously hypertensive(SH) rats; Score is for average value of six animals; type: functional; method in brief: as §1
[11] = test system: Rattus norvegicus; experiment: Antihypertensive activity after administration of 20 mg/kg dose in spontaneously hypertensive(SH) rats; score is for average value of four animals; type: functional; method in brief: as §1
[12] = test system: Rattus norvegicus; experiment: Antihypertensive activity after po administration of 40 mg/kg dose in spontaneously hypertensive(SH) rats; score is for average value of four animals; type: functional; method in brief: as §1
[13] = test system: Rattus norvegicus; experiment: Antihypertensive activity after oral administration of 5 mg/kg dose in spontaneously hypertensive(SH) rats; type: functional; method in brief: as §1
[14] = test system: Rattus norvegicus; experiment: Antihypertensive activity after oral administration of 20 mg/kg dose in spontaneously hypertensive(SH) rats; type: functional; method in brief: as §1
[15] = test system: Rattus norvegicus; experiment: Antihypertensive activity after po administration of 0.08 mg/kg dose in spontaneously hypertensive(SH) rats; score is for average value of four animals; type: functional; method in brief: as §1
[16] = test system: Rattus norvegicus; experiment: Antihypertensive activity after po administration of 0.31 mg/kg dose in spontaneously hypertensive(SH) rats; score is for average value of four animals; type: functional; method in brief: as §1
[17] = test system: Rattus norvegicus; experiment: Antihypertensive activity after administration of 5 mg/kg dose in spontaneously hypertensive(SH) rats; score is for average value of four animals; type: functional; method in brief: as §1
[18] = test system: Canis familiaris; experiment: Saluretic property in a anesthetized dog after 5 mg/kg oral administration; type: functional, Canis lupus familiaris
[19] = test system: Rattus norvegicus; experiment: Antihypertensive activity after oral administration of 0.31 mg/kg dose in spontaneously hypertensive(SH) rats; type: functional; method in brief: as §1
[20] = test system: Canis familiaris; experiment: Saluretic property in an average of two anesthetized dog after 5 mg/kg po administration; type: functional, Canis lupus familiaris
[21] = test system: Rattus norvegicus; experiment: Antihypertensive activity after intraperitoneal administration of 20 mg/kg dose in spontaneously hypertensive(SH) rats; type: functional; method in brief: as §1
[22] = test system: Rattus norvegicus; experiment: Antihypertensive activity after po administration of 40 mg/kg dose in spontaneously hypertensive(SH) rats; score is for average value of two animals; type: functional; method in brief: as §1
[23] = test system: Rattus norvegicus; experiment: Antihypertensive activity after po administration of 20 mg/kg dose in spontaneously hypertensive(SH) rats; score is for average value of six animals; type: functional; method in brief: as §1
[24] = test system: Rattus norvegicus; experiment: Antihypertensive activity after po administration of 5 mg/kg dose in spontaneously hypertensive(SH) rats; Score is for average value of two animals; type: functional; method in brief: as §1
[25] = test system: Rattus norvegicus; experiment: Antihypertensive activity after po administration of 20 mg/kg dose in spontaneously hypertensive(SH) rats; Score is for average value of two animals; type: functional; method in brief: as §1

**Q.** Which Antihypertensive score [1] does the source give for CC(C)(C)c1cc(I)c2c(c1)CNC1(CCSCC1)O2 here?
**A.** 2

**Q.** What about the Saluretic score [2] of the same compound?
**A.** 2

**Q.** What about the Antihypertensive score [3] of the same compound?
**A.** 0

**Q.** What about the Saluretic score [4] of the same compound?
**A.** 4

**Q.** For CC(C)(C)c1cc(I)c2c(c1)C[N+](C)(C)C(C)(C)O2.[I-], which Antihypertensive score [5] is on record?
**A.** 0

**Q.** What does the source list for CC(C)(C)c1cc(I)c(O)c(CN)c1.Cl?
**A.** Saluretic score [6]: 6; Antihypertensive score [7]: 0; Antihypertensive score [8]: 1; Antihypertensive score [9]: 3; Antihypertensive score [10]: 2; Saluretic score [4]: 6

**Q.** For CC(C)(C)c1cc(I)c2c(c1)CNC1(CCCCC1)O2, which Saluretic score [6] is on record?
**A.** 5

**Q.** And the Antihypertensive score [11]?
**A.** 0

**Q.** What about the Antihypertensive score [12] of the same compound?
**A.** 1

**Q.** What about the Saluretic score [4] of the same compound?
**A.** 5

**Q.** Which results are given for CC(C)(C)c1cc(I)c2c(c1)C[N+](C)(C)C1(CCNCC1)O2.[Cl-]?
**A.** Saluretic score [6]: 0; Antihypertensive score [1]: 0; Antihypertensive score [5]: 0; Saluretic score [4]: 0

**Q.** How did the Antihypertensive score [13] turn out when CC(C)(C)c1cc(I)c2c(c1)CNC1(CCC3(CC1)NCc1cc(C(C)(C)C)cc(I)c1O3)O2 (stereo unspecified) was run?
**A.** 0

**Q.** What about the Antihypertensive score [14] of the same compound?
**A.** 2

**Q.** What about the Saluretic score [4] of the same compound?
**A.** 2

**Q.** CC(C)(C)c1cc(I)c2c(c1)C[N+](C)(C)C1(CCCCC1)O2.[I-] was tested. Which Saluretic score [6] did it give?
**A.** 0

**Q.** And the Antihypertensive score [15]?
**A.** 0

**Q.** And the Antihypertensive score [16]?
**A.** 2

**Q.** And the Saluretic score [4]?
**A.** 0

**Q.** And the Antihypertensive score [17]?
**A.** 2

**Q.** What does the source list for CC(=O)Oc1cc(C(C)(C)C)cc2c1OC1(CCCCC1)[N+](C)(C)C2.[I-]?
**A.** Antihypertensive score [13]: 2; Saluretic score [18]: 0; Antihypertensive score [19]: 1; Saluretic score [4]: 0

**Q.** With CC(C)(C)c1cc(I)c2c(c1)CNC1(CCC(C(=O)O)CC1)O2 (stereo unspecified) as the compound, how does the Saluretic score [6] read?
**A.** 5

**Q.** What about the Antihypertensive score [1] of the same compound?
**A.** 2

**Q.** What about the Saluretic score [4] of the same compound?
**A.** 4

**Q.** And the Antihypertensive score [17]?
**A.** 2

**Q.** For CC(C)(C)c1cc(Cl)c2c(c1)CNC1(CCCCC1)O2, which Saluretic score [6] is on record?
**A.** 5

**Q.** What about the Antihypertensive score [5] of the same compound?
**A.** 0

**Q.** What about the Saluretic score [4] of the same compound?
**A.** 3

**Q.** Which Antihypertensive score [11] does the source give for CC1(C)CC(C)(C)CC2(C1)NCc1cc(C(C)(C)C)cc(I)c1O2 here?
**A.** 1

**Q.** And the Antihypertensive score [3]?
**A.** 0

**Q.** What about the Saluretic score [4] of the same compound?
**A.** 4

**Q.** How did the Saluretic score [6] turn out when CC(C)(C)c1cc(I)c2c(c1)CNC1(O2)C2CC3CC(C2)CC1C3 (stereo unspecified) was run?
**A.** 0

**Q.** And the Antihypertensive score [1]?
**A.** 2

**Q.** And the Saluretic score [4]?
**A.** 3

**Q.** And the Antihypertensive score [17]?
**A.** 0

**Q.** Which results are given for CC(C)(C)c1cc(I)c2c(c1)CNC1(CCCCCCCCCCC1)O2?
**A.** Antihypertensive score [11]: 1; Saluretic score [20]: 2; Saluretic score [4]: 4; Antihypertensive score [17]: 0

**Q.** Which Antihypertensive score [1] does the source give for CC(C)(C)c1cc(Cl)c2c(c1)C[N+](C)(C)C1(CCCCC1)O2.[I-] here?
**A.** 0

**Q.** What about the Antihypertensive score [5] of the same compound?
**A.** 0.5

**Q.** What about the Saluretic score [4] of the same compound?
**A.** 0

**Q.** For CN1CCC2(CC1)NCc1cc(C(C)(C)C)cc(I)c1O2, which Saluretic score [6] is on record?
**A.** 5

**Q.** What about the Antihypertensive score [5] of the same compound?
**A.** 2

**Q.** What about the Antihypertensive score [11] of the same compound?
**A.** 1

**Q.** What about the Saluretic score [4] of the same compound?
**A.** 4

**Q.** Which results are given for CC(=O)N1CCC2(CC1)NCc1cc(C(C)(C)C)cc(I)c1O2?
**A.** Saluretic score [6]: 4; Antihypertensive score [5]: 0

**Q.** With CC(C)(C)c1cc(I)c2c(c1)C[N+](C)(C)C1(CCC(C(C)(C)C)CC1)O2.[I-] (stereo unspecified) as the compound, how does the Antihypertensive score [21] read?
**A.** 2

**Q.** What about the Saluretic score [18] of the same compound?
**A.** 0

**Q.** What about the Antihypertensive score [14] of the same compound?
**A.** 0

**Q.** What about the Saluretic score [4] of the same compound?
**A.** 0

**Q.** For CC(C)(C)c1cc(Cl)c(O)c(CN)c1.Cl, which Saluretic score [6] is on record?
**A.** 4

**Q.** And the Antihypertensive score [1]?
**A.** 0

**Q.** And the Antihypertensive score [22]?
**A.** 2

**Q.** And the Saluretic score [4]?
**A.** 6

**Q.** Which results are given for CC(C)(C)c1cc(I)c2c(c1)CNC1(CCN(CCc3ccccc3)CC1)O2?
**A.** Saluretic score [6]: 5; Antihypertensive score [23]: 1; Saluretic score [4]: 4; Antihypertensive score [17]: 0

**Q.** Which Antihypertensive score [21] does the source give for CC(C)(C)c1cc(I)c2c(c1)CNC1(CCC(C(C)(C)C)CC1)O2 (stereo unspecified) here?
**A.** 0

**Q.** What about the Saluretic score [18] of the same compound?
**A.** 5

**Q.** What about the Saluretic score [4] of the same compound?
**A.** 4

**Q.** For CC(C)(C)c1cc(I)c2c(c1)CN(CN1COc3c(I)cc(C(C)(C)C)cc3C1)CO2, which Antihypertensive score [21] is on record?
**A.** 0

**Q.** For CC(=O)N1CCC2(CC1)Oc1c(I)cc(C(C)(C)C)cc1C[N+]2(C)C.[I-], which Saluretic score [6] is on record?
**A.** 0

**Q.** What about the Antihypertensive score [24] of the same compound?
**A.** 0

**Q.** What about the Antihypertensive score [25] of the same compound?
**A.** 2

**Q.** And the Saluretic score [4]?
**A.** 0

**Q.** Which Antihypertensive score [1] does the source give for CC1CCC2(CC1)Oc1c(I)cc(C(C)(C)C)cc1C[N+]2(C)C.[I-] (stereo unspecified) here?
**A.** 0

**Q.** How did the Antihypertensive score [5] turn out when CC(C)(C)c1cc(I)c2c(c1)C[N+](C)(C)CO2.[I-] was run?
**A.** 2

**Q.** What about the Antihypertensive score [3] of the same compound?
**A.** 0

**Q.** And the Saluretic score [4]?
**A.** 0

**Q.** For CC(C)(C)c1cc(I)c2c(c1)CNC1(O2)C2CC3C(C2)C31 (stereo unspecified), which Saluretic score [6] is on record?
**A.** 5

**Q.** What about the Antihypertensive score [23] of the same compound?
**A.** 2

**Q.** What about the Saluretic score [4] of the same compound?
**A.** 5

**Q.** And the Antihypertensive score [17]?
**A.** 1

**Q.** With CC(C)(C)c1cc(I)c2c(c1)C[N+](C)(C)C1(CCCC1)O2.[I-] as the compound, how does the Antihypertensive score [1] read?
**A.** 0

**Q.** And the Antihypertensive score [5]?
**A.** 3

**Q.** With CN1CCC2(CC1)NCc1cc(C(C)(C)C)cc(Cl)c1O2 as the compound, how does the Saluretic score [6] read?
**A.** 5

**Q.** And the Antihypertensive score [11]?
**A.** 0

**Q.** What about the Saluretic score [4] of the same compound?
**A.** 3
